Screening results: PubChem BioAssay, Sanford-Burnham Center for Chemical Genomics
CCR6 antag: blocks CCL20-driven beta-arrestin recruitment at human CCR6. P51684. CHO-K1 CCR6 PathHunter beta-arrestin, luminescence, CCL20-stimulated. inhibition, % at 20 µM. 340,000 tested, 0.49% active;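 active means compounds whose inhibition of the agonist-driven luminescence signal at 20 µM reaches about 50%, limit read from the data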;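 further: cells stimulated with CCL20 at 14 nM final; plate controls were DMSO with CCL20 for no effect and DMSO without agonist for full effect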
Target sequence (P51684 whole entry, looked up): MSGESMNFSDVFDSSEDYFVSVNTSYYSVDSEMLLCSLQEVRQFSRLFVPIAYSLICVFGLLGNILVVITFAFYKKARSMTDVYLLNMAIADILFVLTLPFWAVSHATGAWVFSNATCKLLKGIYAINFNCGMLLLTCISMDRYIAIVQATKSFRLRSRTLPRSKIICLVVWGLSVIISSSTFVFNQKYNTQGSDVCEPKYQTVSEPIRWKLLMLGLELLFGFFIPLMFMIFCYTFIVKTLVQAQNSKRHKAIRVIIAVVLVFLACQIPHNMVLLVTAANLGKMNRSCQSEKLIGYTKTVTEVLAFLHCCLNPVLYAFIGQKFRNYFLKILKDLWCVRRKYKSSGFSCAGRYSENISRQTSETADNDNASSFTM
APJ agonist: agonists of human APJ apelin receptor; P35414; CHO-K1 APJ PathHunter beta-arrestin, luminescence; 0% DMSO wells, 100% apelin; activation, % at 20 µM; 330,000 tested, 0.11% active;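 active means activation more than six SD over the plate average, tested at 20 µM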;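 further: 0% = DMSO alone and 100% = apelin-13 at 10 nM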
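Assay system: CHO-K1 cells stably expressing ProLink-tagged human APJ and arrestin–beta-gal acceptor. Compound dosing: 20 µM single point, 1% DMSO. Times: 16-18 h seeding, 90 min dark compound exposure, 60 min detection. Detection: beta-gal luminescence. Evaluation: APJ–arrestin association signal. Controls: negative DMSO alone, positive Apelin-13 at 10 nM.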
APJ antagonist: blocks the human apelin receptor APJ. inhibition, % at 20 µM. CHO-K1 APJ beta-arrestin complementation, luminescence. 330,000 tested, 0.32% active. P35414;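 active means inhibition above about 40% at 20 µM, limit read from the data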;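 further: cells challenged with 10 nM apelin-13 agonist together with compound; plate controls were apelin-13 plus DMSO wells for no effect and DMSO wells lacking apelin-13 for full effect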
CXCR6 inh: CXCR6 (human) receptor inhibition. inhibition, % at 20 µM. CHO-K1 PathHunter CXCR6 beta-arrestin, luminescence. 360,000 tested, 0.36% active; in the data active means inhibition above about 34%, passing the limit was not always enough;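 further: antagonist mode with CXCL16 agonist at 10 nM final; 0% = 10 nM CXCL16 with DMSO and 100% = unstimulated wells without agonist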
Target sequence (O00574 whole entry, looked up): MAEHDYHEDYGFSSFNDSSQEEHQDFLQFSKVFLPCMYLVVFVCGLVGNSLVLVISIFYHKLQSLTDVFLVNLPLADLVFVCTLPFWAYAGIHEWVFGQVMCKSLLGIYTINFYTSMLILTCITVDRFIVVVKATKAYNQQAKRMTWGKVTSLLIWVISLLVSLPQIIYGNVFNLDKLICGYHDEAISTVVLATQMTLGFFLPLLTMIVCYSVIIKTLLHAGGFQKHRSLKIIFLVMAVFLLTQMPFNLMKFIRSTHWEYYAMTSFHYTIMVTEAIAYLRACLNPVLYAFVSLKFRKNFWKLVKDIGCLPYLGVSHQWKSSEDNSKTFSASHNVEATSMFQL
EBI2 antag: blocks human EBI2 receptor beta-arrestin signaling; 360,000 tested, 0.81% active; inhibition, % at 5 µM; EBI2 beta-arrestin recruitment, luminescence, 7a,25-OHC stimulated; AID 651636; in the data active means inhibition above about 38%;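 further: enzyme fragment complementation signal reports receptor beta-arrestin coupling in cells; 0% = agonist plus DMSO wells and 100% = wells without agonist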
EBI2 conf: confirmation of human EBI2 receptor antagonists; shares compounds with EBI2 antag; EBI2 beta-arrestin luminescence, 7a,25-OHC antagonism; 2,400 tested, 29% active; inhibition, % at 5 µM;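 active means inhibition of at least 50%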
EBI2 agonist: EBI2 agonism counter-screen | shares compounds with EBI2 antag | EBI2-expressing cells, agonist mode, luminescence, 60 min; 0% vehicle, 100% 7α,25-dihydroxycholesterol control | activation, % at 5 µM | 2,400 tested, under 10 active | AID 652000;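 active means activation of at least 50%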
bGal counter: counter-screen for EBI2 antagonists: E. coli beta-galactosidase inhibition; shares compounds with EBI2 antag; purified beta-galactosidase, luminescent Galacton Star, 15 min; inhibition, % at 5 µM; 2,400 tested, 1% active; AID 652176;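 active means replicate-average signal at least 3 plate SD below neutral wells, shown as high inhibition, flagging enzyme-inhibiting false positives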;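 further: 0% = DMSO wells with enzyme and 100% = wells lacking enzyme; higher means stronger loss of beta-gal luminescence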
Starred values were filed as active, the others as inactive; nt = not tested or not shown. An excerpt weighted towards active compounds, which were near 1.5% of everything screened.

SMILES | CCR6 antag | APJ agonist | APJ antagonist | CXCR6 inh | EBI2 antag | EBI2 conf | EBI2 agonist | bGal counter
CCOc1ccc(C2=CC(=O)C[C@H](c3ccc(OC)cc3)C2)cc1 | 3 | -1 | -5 | -4 | 77* | 48 | -1 | -7
O=C(CCc1ccco1)CCc1ccco1 | 16 | nt | nt | 10 | -7 | nt | nt | nt
CC1(CCc2ccccc2)NC(=O)NC1=O (stereo unspecified) | 4 | nt | nt | -7 | -2 | nt | nt | nt
O=C(COc1ccc2ccccc2c1Br)N1CCCC1 | -12 | 0 | -24 | 3 | 2 | nt | nt | nt
O=C(CSc1ccc2nnc(-c3ccccn3)n2n1)Nc1ccccc1 | 0 | 7 | -6 | -12 | 55* | 28 | 0 | 1
O=C(Nc1nnc([C@@H]2C[C@H](O)[C@@H](CO)O2)s1)c1c(F)cccc1F | nt | nt | nt | -2 | 1 | nt | nt | nt
CN(CC(=O)Nc1ccc(Cl)cc1)C(=O)c1cccc(S(=O)(=O)N2CCN(Cc3ccccc3)CC2)c1 | 11 | 13 | -8 | -10 | 62* | 32 | -2 | -12
COc1ccccc1N1CCN(C(=O)c2cc3cc(C)ccc3[nH]2)CC1 | 6 | -4 | 13 | -6 | 94* | 80* | 1 | 3
COc1ccc(Cn2c(=O)c3[nH]cnc3n(-c3ccccc3C)c2=O)cc1 | 5 | -3 | 3 | 0 | -12 | nt | nt | nt
COCCOc1ccc(C(F)(F)F)cc1NC(=O)COC(=O)Cc1c[nH]c2ccccc12 | 11 | 2 | 0 | -2 | 82* | 34 | 1 | 4
O=CN1CCN(C(=O)c2cc3cc(Cl)ccc3[nH]2)CC1 | -7 | 0 | 9 | -4 | 59* | 39 | -2 | -7
COC(=O)c1c(NC(=O)CN2C(=O)c3ccccc3C2=O)sc(Cc2ccc3c(c2)OCO3)c1C | -8 | 0 | 2 | 6 | 63* | 33 | 0 | -12
Cc1ccc(NC(=O)c2ccccc2NS(=O)(=O)c2ccc(F)cc2)cc1S(=O)(=O)N1CCCCC1 | 4 | 2 | -2 | -5 | -20 | nt | nt | nt
O=C1OC(c2ccccc2)(c2cc(Br)ccc2O)c2ccccc21 (stereo unspecified) | -2 | nt | nt | 2 | 3 | nt | nt | nt
CO[C@@H]1CN(C)C(=O)c2cc(NS(=O)(=O)c3ccc(C)cc3)ccc2OC[C@H](C)N(Cc2nccs2)C[C@H]1C | nt | nt | nt | nt | 2 | nt | nt | nt
Cc1cc(OCC(=O)N2CCN(c3ccccn3)CC2)cc(C)c1Br | -3 | 3 | -5 | 5 | 62* | 65* | 1 | -2
COc1ccc(-n2c(Cc3cccn3C)nnc2SCC(=O)NCc2ccccc2Cl)cc1 | 19 | -5 | 11 | 5 | 56* | 19 | 1 | 5
COc1ccc(C(=O)c2ccc([N+](=O)[O-])cc2)c(OC)c1OC | 0 | nt | nt | -18 | -5 | nt | nt | nt
COC(=O)[C@@]12C[C@@H](CC(=O)NCCCCc3ccccc3)C(=O)N(Cc3ccc4c(c3)OCO4)C1=CCC(C)(C)C2 | nt | nt | nt | nt | 35* | 10 | -1 | -9
COc1ccc(C(=O)Nc2ccc3ccccc3c2)cc1 | 15 | 3 | 1 | -5 | 55* | 38 | 0 | -6
COCCCNS(=O)(=O)c1ccc2[nH]c3c(c2c1)CCCCC3 | 7 | 0 | -9 | -13 | -1 | nt | nt | nt
CCCc1cc(=O)[nH]c(SCC(=O)N2CCCC2=O)n1 | 7 | -1 | 11 | -2 | -10 | nt | nt | nt
CC(=O)c1ccc(N2CCN(C(=O)c3cc4c(C)nc5ccccc5c4o3)CC2)cc1 | -2 | 4 | -13 | -19 | -2 | nt | nt | nt
CC(C)Cc1ccc(-c2cc3nc(NCCc4ccc(S(N)(=O)=O)cc4)ccn3n2)cc1 | nt | nt | nt | -8 | 66* | 50 | -1 | -13
COc1ccc([C@H]2CC(=O)C=C(c3cccc(Cl)c3)C2)cc1 | 17 | -4 | 5 | -2 | 42 | nt | nt | nt
SMILES | CCR6 antag | APJ agonist | APJ antagonist | CXCR6 inh | EBI2 antag | EBI2 conf | EBI2 agonist | bGal counter
O=C(/C=C/c1cccs1)N1CCN(Cc2ccc3c(c2)OCO3)CC1 | 4 | 5 | -10 | 9 | 64* | 44 | -1 | -13
Cc1occc1-c1nnc(SCC(N)=O)n1Cc1ccccc1 | 0 | -1 | -8 | -2 | 10 | nt | nt | nt
COc1ccc(OC)c(NC(=O)CN(c2ccc(C)cc2)S(=O)(=O)c2c(C)noc2C)c1 | 19 | -3 | 11 | 0 | 48* | 15 | -1 | -9
Cc1cc(S(=O)(=O)N(Cc2ccc(C(C)(C)C)cc2)Cc2cccs2)ccc1-n1cnnn1 | 7 | -4 | 2 | 8 | 48* | 22 | 1 | 5
CCCN1CCCc2ccccc21 | 10 | -7 | 9 | 3 | -2 | nt | nt | nt
COc1ccc(S(=O)(=O)N2CCN(C(=O)c3cc(-c4ccc(C)cc4)n[nH]3)CC2)cc1 | 9 | -3 | -21 | 4 | 74* | 49 | 2 | 3
COc1ccc(C(=O)N2CCC(O)(c3ccc(Cl)cc3)CC2)cc1OC | 3 | 3 | -15 | -2 | 52* | 44 | 2 | 1
COc1ccc(/C=C/C(=O)NCC(=O)N/N=C/c2ccc(OC)cc2)cc1 | 9 | -1 | -2 | 0 | 62* | 44 | 1 | 0
O=C(NCc1ccc(F)cc1)C1CCCN(S(=O)(=O)c2ccc(Br)s2)C1 (stereo unspecified) | 15 | 1 | 3 | -5 | 10 | nt | nt | nt
CCC(=O)Nc1ccc(NCc2cccs2)cc1 | 3 | 0 | 6 | 1 | -8 | nt | nt | nt
COC(=O)c1cc(=O)n(Cc2cccs2)c(=Nc2ccc(F)cc2)s1 | 30 | 0 | 19 | 10 | 30 | nt | nt | nt
Cc1ccc(N2CCN(c3ccc(C)cc3)C2c2cccnc2)cc1 | 19 | 3 | -22 | -10 | 68* | 28 | 0 | -12
CCCCC[C@H](C)N1C[C@@H](COCc2ccccc2)Oc2cc(N3CC[C@@H](O)C3)ccc2S1(=O)=O | nt | nt | nt | 3 | 9 | nt | nt | nt
CCN(CC(=O)Nc1ccccc1C(F)(F)F)CC(=O)c1[nH]c(C)c(C(C)=O)c1C | nt | nt | nt | 15 | -9 | nt | nt | nt
O=C1C=C(c2cccc(Br)c2)C[C@@H](c2ccc(Cl)cc2)C1 | 19 | -4 | 7 | -10 | 46* | 13 | 0 | -13
CCOC(=O)C1=C(O)/C(=C/c2ccccn2)SC1=Nc1ccc(Cl)cc1 | 24 | -1 | 20 | 7 | 88* | 86* | 1 | 8
